Data from ChEMBL document CHEMBL1649396, “Synthesis, biological evaluation of chrysin derivatives as potential immunosuppressive agents” (Eur J Med Chem, 2011).

How the values were obtained:
T-cell [1] = assay: Selectivity index, ratio of CC50 for BALB/c mouse T cells to IC50 for immunosuppressive activity in BALB/c mouse T cells; type: functional
[2] = Cytotoxicity against BALB/c mouse T cells after 48 hrs by MTT assay; type: cell-based, T-cell
In short: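 Lymph node cells from female BALB/c mice, 6-8 weeks old and specific-pathogen-free, plated at 5 × 10⁵ cells/well with graded compound for 48 h. Medium was RPMI 1640 with 10% fetal calf serum and penicillin/streptomycin, at 37 °C under 5% CO₂. MTT (4 mg/mL in PBS) was added 4 h before the end. Formazan was dissolved in DMSO and read at OD540. CC50 is the concentration reducing viability to 50%.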

[3] = Immunosuppressive activity in BALB/c mouse T cells assessed as inhibition of anti-CD3/anti-CD28-stimulated cell proliferation after 72 hrs by MTT assay; type: functional, cell-based
In short: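 Female BALB/c mouse lymph node cells, 5 × 10⁵/well, stimulated with anti-CD3/anti-CD28 alongside graded compound for 72 h. MTT (4 mg/mL in PBS) was added 4 h before harvest. Formazan was dissolved in DMSO and read at 540 nm.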

[4] = Cytotoxicity against human L02 cells after 48 hrs by MTT assay; type: cell-based; conditions: L02, 48 h
In short: (§1)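 Cells seeded at 5 × 10⁵ per well and exposed to a range of compound concentrations for 48 h. MTT (4 mg/mL in PBS) added 4 h before end of incubation. Medium replaced by DMSO to dissolve formazan, absorbance read at 540 nm. Value reported as IC₅₀.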

KB = assay: Cytotoxicity against human KB cells after 48 hrs by MTT assay; type: functional, cell-based; in short: as §1
HepG2 = assay: Cytotoxicity against human HepG2 cells after 48 hrs by MTT assay; type: functional, cell-based; conditions: HepG2, 48 h; in short: as §1
K562 = assay: Cytotoxicity against human K562 cells after 48 hrs by MTT assay; type: functional, cell-based; conditions: K562, 48 h; in short: as §1
T-cell [5] = assay: Immunosuppressive activity in anti-CD3/anti-CD28-stimulated BALB/c mouse T cells assessed as non-viable necrotic cells at 8 uM after 48 hrs by FACS analysis; type: functional
In short: (§2)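 Lymph node cells isolated from naive BALB/c mice, cultured with anti-CD3/anti-CD28 plus compound at 1, 2, 4 or 8 µM for 48 h. Cells were stained with Annexin V-FITC and propidium iodide and analysed by flow cytometry to give apoptotic, necrotic and viable fractions.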

T-cell [6] = assay: Immunosuppressive activity in anti-CD3/anti-CD28-stimulated BALB/c mouse T cells assessed as induction of apoptosis after 48 hrs by FACS analysis; type: functional, cell-based; in short: as §2
T-cell [7] = assay: Immunosuppressive activity in anti-CD3/anti-CD28-stimulated BALB/c mouse T cells assessed as late apoptotic cells at 1 uM after 48 hrs by FACS analysis; type: functional; in short: as §2
T-cell [8] = assay: Immunosuppressive activity in anti-CD3/anti-CD28-stimulated BALB/c mouse T cells assessed as non-viable necrotic cells at 1 uM after 48 hrs by FACS analysis; type: functional; in short: as §2
T-cell [9] = assay: Immunosuppressive activity in anti-CD3/anti-CD28-stimulated BALB/c mouse T cells assessed as early apoptotic cells at 8 uM after 48 hrs by FACS analysis; type: functional; in short: as §2
T-cell [10] = assay: Immunosuppressive activity in anti-CD3/anti-CD28-stimulated BALB/c mouse T cells assessed as non-viable necrotic cells at 2 uM after 48 hrs by FACS analysis; type: functional; in short: as §2
T-cell [11] = assay: Immunosuppressive activity in anti-CD3/anti-CD28-stimulated BALB/c mouse T cells assessed as late apoptotic cells at 2 uM after 48 hrs by FACS analysis; type: functional; in short: as §2
T-cell [12] = assay: Immunosuppressive activity in anti-CD3/anti-CD28-stimulated BALB/c mouse T cells assessed as non-viable necrotic cells at 4 uM after 48 hrs by FACS analysis; type: functional; in short: as §2
T-cell [13] = assay: Immunosuppressive activity in anti-CD3/anti-CD28-stimulated BALB/c mouse T cells assessed as early apoptotic cells at 2 uM after 48 hrs by FACS analysis; type: functional; in short: as §2
T-cell [14] = assay: Immunosuppressive activity in anti-CD3/anti-CD28-stimulated BALB/c mouse T cells assessed as late apoptotic cells at 4 uM after 48 hrs by FACS analysis; type: functional; in short: as §2
T-cell [15] = assay: Immunosuppressive activity in anti-CD3/anti-CD28-stimulated BALB/c mouse T cells assessed as early apoptotic cells at 1 uM after 48 hrs by FACS analysis; type: functional; in short: as §2
T-cell [16] = assay: Immunosuppressive activity in anti-CD3/anti-CD28-stimulated BALB/c mouse T cells assessed as viable cells at 4 uM after 48 hrs by FACS analysis; type: functional; conditions: read-out: Activity; in short: as §2
T-cell [17] = assay: Immunosuppressive activity in anti-CD3/anti-CD28-stimulated BALB/c mouse T cells assessed as late apoptotic cells at 8 uM after 48 hrs by FACS analysis; type: functional; in short: as §2
T-cell [18] = assay: Immunosuppressive activity in anti-CD3/anti-CD28-stimulated BALB/c mouse T cells assessed as viable cells at 8 uM after 48 hrs by FACS analysis; type: functional; conditions: read-out: Activity; in short: as §2
T-cell [19] = assay: Immunosuppressive activity in anti-CD3/anti-CD28-stimulated BALB/c mouse T cells assessed as early apoptotic cells at 4 uM after 48 hrs by FACS analysis; type: functional; in short: as §2
[20] = Toxicity in po dosed BALB/c mouse; type: organism-based; conditions: in vivo
In short: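 Acute oral toxicity in female SPF BALB/c mice, 6–8 weeks old, by OECD 425 up-and-down procedure. Food withheld 3–4 h before and 1–2 h after dosing. Animals dosed one at a time at 24 h intervals, dose raised after survival and lowered after death, four more dosed after reversal. 35 animals in total. LD₅₀ estimated by maximum likelihood with AOT425StatPgm.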

T-cell [21] = assay: Immunosuppressive activity in anti-CD3/anti-CD28-stimulated BALB/c mouse T cells assessed as viable cells at 1 uM after 48 hrs by FACS analysis; type: functional; conditions: read-out: Activity; in short: as §2
T-cell [22] = assay: Immunosuppressive activity in anti-CD3/anti-CD28-stimulated BALB/c mouse T cells assessed as viable cells at 2 uM after 48 hrs by FACS analysis; type: functional; conditions: read-out: Activity; in short: as §2

## O=c1cc(-c2ccccc2)oc2cc(O)cc(O)c12 [CHRYSIN]
T-cell [1]
  Ratio CC50/IC50: 9.7
[2]
  CC50 at 48 h: 428 µM
[3]
  IC50: 44.2 µM

## O=C(COc1cc(O)c2c(=O)cc(-c3ccccc3)oc2c1)Oc1cccc(F)c1C(=O)O
T-cell [1]
  Ratio CC50/IC50: 7.91
[2]
  CC50 at 48 h: 319 µM
[3]
  IC50: 40.3 µM

## COC(=O)c1cc(C)ccc1OC(=O)COc1cc(O)c2c(=O)cc(-c3ccccc3)oc2c1
T-cell [1]
  Ratio CC50/IC50: 11.93
[2]
  CC50 at 48 h: 306 µM
[3]
  IC50: 25.7 µM

## COC(=O)c1ccccc1OC(=O)COc1cc(O)c2c(=O)cc(-c3ccccc3)oc2c1
T-cell [1]
  Ratio CC50/IC50: 9.28
[2]
  CC50 at 48 h: 265 µM
[3]
  IC50: 28.5 µM

## COC(=O)c1ccc(Cl)cc1OC(=O)COc1cc(O)c2c(=O)cc(-c3ccccc3)oc2c1
T-cell [1]
  Ratio CC50/IC50: 21.43
[2]
  CC50 at 48 h: 265 µM
[3]
  IC50: 12.4 µM

## O=C(COc1cc(O)c2c(=O)cc(-c3ccccc3)oc2c1)Oc1cccc(O)c1C(=O)O
T-cell [1]
  Ratio CC50/IC50: 8.83
[2]
  CC50 at 48 h: 338 µM
[3]
  IC50: 38.2 µM

## O=c1[nH]cc(F)c(=O)[nH]1 [FLUOROURACIL]
[4]
  IC50: 56 µM
KB
  IC50: 2.16 µM
HepG2
  IC50: 2.78 µM
K562
  IC50: 38 µM

## O=C(COc1cc(O)c2c(=O)cc(-c3ccccc3)oc2c1)Oc1cccc(Br)c1C(=O)O
T-cell [1]
  Ratio CC50/IC50: 9.28
[2]
  CC50 at 48 h: 388 µM
[3]
  IC50: 41.7 µM

## O=C(COc1cc(O)c2c(=O)cc(-c3ccccc3)oc2c1)Oc1cccc(Cl)c1C(=O)O
T-cell [1]
  Ratio CC50/IC50: 9.39
[2]
  CC50 at 48 h: 366 µM
[3]
  IC50: 38.9 µM

## O=C(COc1cc(O)c2c(=O)cc(-c3ccccc3)oc2c1)Oc1c(Cl)cccc1C(=O)O
T-cell [1]
  Ratio CC50/IC50: 9.45
[2]
  CC50 at 48 h: 366 µM
[3]
  IC50: 38.7 µM

## Cc1cccc(OC(=O)COc2cc(O)c3c(=O)cc(-c4ccccc4)oc3c2)c1C(=O)O
T-cell [1]
  Ratio CC50/IC50: 8.02
[2]
  CC50 at 48 h: 298 µM
[3]
  IC50: 37.2 µM

## O=C(COc1cc(O)c2c(=O)cc(-c3ccccc3)oc2c1)Oc1c(Br)cccc1C(=O)O
T-cell [1]
  Ratio CC50/IC50: 9.31
[2]
  CC50 at 48 h: 379 µM
[3]
  IC50: 40.6 µM

## COC(=O)c1cc(F)ccc1OC(=O)COc1cc(O)c2c(=O)cc(-c3ccccc3)oc2c1
T-cell [1]
  Ratio CC50/IC50: 50.08
[2]
  CC50 at 48 h: 389 µM
[3]
  IC50: 6.82 µM

## COC(=O)c1cc(Br)ccc1OC(=O)COc1cc(O)c2c(=O)cc(-c3ccccc3)oc2c1
[4]
  IC50: 274 µM
T-cell [5]
  Activity: 7.41%
T-cell [1]
  Ratio CC50/IC50: >576.92
T-cell [6]
  Activity: Dose-dependent effect
T-cell [7]
  Activity: 15.66%
KB
  IC50: 0.79 µM
T-cell [8]
  Activity: 3.56%
T-cell [9]
  Activity: 1.56%
T-cell [10]
  Activity: 3.61%
T-cell [11]
  Activity: 30.09%
[2]
  CC50 at 48 h: > 450 µM
T-cell [12]
  Activity: 3.69%
T-cell [13]
  Activity: 2.12%
T-cell [14]
  Activity: 38.7%
T-cell [15]
  Activity: 3.79%
T-cell [16]
  viability at 4 µM: 54.5%
HepG2
  IC50: 0.61 µM
T-cell [17]
  Activity: 40.95%
[3]
  IC50: 0.78 µM
T-cell [18]
  viability at 8 µM: 50.1%
T-cell [19]
  Activity: 3.14%
[20]
  LD50: 738 mg/kg
K562
  IC50: 0.47 µM
T-cell [21]
  viability at 1 µM: 77%
T-cell [22]
  viability at 2 µM: 64.2%

## COC(=O)c1ccc(C)cc1OC(=O)COc1cc(O)c2c(=O)cc(-c3ccccc3)oc2c1
T-cell [1]
  Ratio CC50/IC50: 8.04
[2]
  CC50 at 48 h: 250 µM
[3]
  IC50: 31.1 µM

## COC(=O)c1cc(O)ccc1OC(=O)COc1cc(O)c2c(=O)cc(-c3ccccc3)oc2c1
T-cell [1]
  Ratio CC50/IC50: 8.94
[2]
  CC50 at 48 h: 263 µM
[3]
  IC50: 29.5 µM

## COC(=O)c1cccc(OC)c1OC(=O)COc1cc(O)c2c(=O)cc(-c3ccccc3)oc2c1
T-cell [1]
  Ratio CC50/IC50: 5.34
[2]
  CC50 at 48 h: 196 µM
[3]
  IC50: 36.8 µM

## COC(=O)c1ccc(Br)cc1OC(=O)COc1cc(O)c2c(=O)cc(-c3ccccc3)oc2c1
T-cell [1]
  Ratio CC50/IC50: 18.54
[2]
  CC50 at 48 h: 326 µM
[3]
  IC50: 17.6 µM

## Cc1cccc(C(=O)O)c1OC(=O)COc1cc(O)c2c(=O)cc(-c3ccccc3)oc2c1
T-cell [1]
  Ratio CC50/IC50: 7.65
[2]
  CC50 at 48 h: 299 µM
[3]
  IC50: 39.1 µM

## COC(=O)c1cc(Cl)ccc1OC(=O)COc1cc(O)c2c(=O)cc(-c3ccccc3)oc2c1
T-cell [1]
  Ratio CC50/IC50: >116.57
[2]
  CC50 at 48 h: > 436 µM
[3]
  IC50: 3.74 µM

## O=C(COc1cc(O)c2c(=O)cc(-c3ccccc3)oc2c1)Oc1cc(Cl)cc(Cl)c1C(=O)O
T-cell [1]
  Ratio CC50/IC50: 7.92
[2]
  CC50 at 48 h: 345 µM
[3]
  IC50: 43.6 µM

## O=C(COc1cc(O)c2c(=O)cc(-c3ccccc3)oc2c1)Oc1cc(Br)cc(Br)c1C(=O)O
T-cell [1]
  Ratio CC50/IC50: 8.69
[2]
  CC50 at 48 h: 398 µM
[3]
  IC50: 45.7 µM
